# Assay outcomes from PubChem BioAssay.
# Rows were chosen to be rich in hits. Some 1.6% of all compounds tested hit in one or more screens of this group.
# MsrA inhibitor: bovine MsrA inhibition; purified bovine MsrA, absorbance read-out; 360,000 compounds, 0.75% hits; inhibition, % at 15.5 µM; AID 651718;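 note: 0% = vehicle wells with enzyme and 100% = reference inhibitor wells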
# MsrA act: bovine methionine sulfoxide reductase A activation; 360,000 compounds, 0.3% hits; activation, % at 10.6 µM; purified bovine MsrA, absorbance read-out; in the data active = activation above about 7.5%;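 note: 0% = vehicle and 100% = reference activator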
# MT1-MMP act inh: MT1-MMP (human) activation inhibition; GFP/RFP ratio change, % at 20 µM; 360,000 compounds, 0.061% hits; HT1080 RFP-PRO-GFP cells, GFP/RFP ratio fluorescence, overnight; percent of plate control window, DMSO zero; P50281;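 active = GFP/RFP ratio change of at least 30% with cell ATP level not reduced by more than half and red fluorescence within 50% of control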
#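 Material: RFP-PRO-GFP reporter HT1080 cells. Dosing: single-point 20 µM compound, 1% DMSO. Controls: DMSO and RFP-L50D-GFP cell wells. Timing: cells overnight before dosing, compound overnight, 37 °C, 5% CO2. Measure: GFP/RFP fluorescence ratio.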
# SKN-1 inh: blocks SKN-1 activity in C. elegans. C. elegans VP596 Pgst-4::GFP/RFP ratio, acrylamide-induced, 24 h. inhibition, % at 21.8 µM. 360,000 compounds, 0.49% hits. AID 624304;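 active = interference check ratio from 0.5 to 1.5 plus GFP to RFP signal ratio inhibition reaching or exceeding a fixed threshold, cut at about 30% in these data, passing the limit was not always enough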
# p-CIP stab down: p/CIP protein destabilization; F442A p/CIP-EGFP cells, EGFP fluorescence, 16 h; Q05BA5; AID 1984; decrease of EGFP signal, % at 10 µM; 290,000 compounds, 0.01% hits;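 active = EGFP signal decrease of at least 30% at 10 µM or well 3 SD below plate mean, unless failing retest; inactive = the rest, including hits failing retest or dose response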
# MsrA inh confirm: confirmation of bovine MsrA inhibitors | shares compounds with MsrA inhibitor | purified bovine MsrA, absorbance read-out | inhibition, % at 15.5 µM | 2,300 compounds, 41% hits | AID 651822;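 note: coupled to thioredoxin reductase with NADPH and selenocystamine and DMSO as substrate; 0% = vehicle only and 100% = full effect of reference inhibitor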
# * marks the source's active call; other numbers are inactive results; . = no result shown. Cut-off read from the data, not from the text of the source, unless noted: active = inhibition above about 4.5%; inactive = the rest.
SMILES,MsrA inhibitor,MsrA act,MT1-MMP act inh,SKN-1 inh,p-CIP stab down,MsrA inh confirm
COCc1[nH]nc2c1C(c1ccc(C)cc1)N(Cc1ccccc1)C2=O (stereo not drawn),0.5,.,.,.,.,.
Cc1cc(C(=O)N/N=C/c2ccc(O)c([N+](=O)[O-])c2)n[nH]1,6.8*,-6.1,3.2,0.9,9.2,6.0*
CCOc1cc(/C=N/NC(=O)COc2ccccc2C)ccc1OC(=O)c1cccs1,0.2,-8.6,-0.2,-8.7,-8.2,.
c1ccc(Oc2cc(-c3ccccc3)nc(-c3ccccc3)n2)cc1,-0.1,-6.1,-0.6,6.1,9.6,.
COc1cccc(N2CCN(C(=O)c3ccc(=O)oc3)CC2C)c1 (stereo not drawn),4.9*,-7.7,-6.7,6.2,-14.7,3.9
Oc1ccc(C=NNc2ccccn2)c(O)c1,5.1*,-1.2,-3.2,-4.0,.,3.2
COc1ccc(/C=N\NC(=O)/C(=C\Nc2nccc(C)n2)NC(=O)c2ccccc2)cc1,8.2*,-2.4,-4.5,10.8,-10.8,7.7*
O=S1(=O)c2ccc(Br)cc2OC[C@H](c2ccccc2)N1Cc1ccccc1,-0.1,.,.,.,.,.
COc1cc(C(=O)NCC(=O)N/N=C/c2ccc(-c3cccc([N+](=O)[O-])c3)o2)cc(OC)c1OC,5.3*,-1.7,10.5,8.0,11.9,3.3
O=C(N/N=C/C(Cl)=C\c1ccccc1)c1ccco1,3.9,-4.8,5.4,31.4,-0.3,.
CCCCN1CC(COCc2ccccc2)Oc2cccc(Oc3ccc(SC)c(C)c3)c2S1(=O)=O (stereo not drawn),0.3,.,.,.,.,.
O=C(CN1C(=O)CCS(=O)(=O)c2ccccc21)NCc1ccc2c(c1)OCO2,-0.4,-3.0,1.7,-14.5,0.0,.
COc1ccc(NC(=O)/C(=C\c2ccc(OC)c(OC)c2)NC(=O)c2ccco2)cc1,5.0*,-5.8,-0.7,-3.0,-8.8,4.8*
CN(C)c1ccc(N=C/C=C2\N(C)c3ccccc3C2(C)C)cc1,5.0*,-2.8,-1.6,16.3,-33.5,1.9
CCCCN1CC(COCc2ccccc2)Oc2cccc(Oc3ccc(F)cc3OC)c2S1(=O)=O (stereo not drawn),0.8,.,.,.,.,.
O=c1[nH]ncc(N/N=C\c2ccc(O)cc2O)c1Cl,6.5*,-3.9,9.3,3.4,-9.9,6.2*
O=C1NC(=O)C2(CCCc3ccc(N(CCO)CCO)cc32)N1 (stereo not drawn),1.4,.,.,.,.,.
C/C(=N/O)c1cc(C(C)(C)C)c(O)c(C(C)(C)C)c1,11.9*,-7.0,8.3,6.1,-1.9,11.4*
O=C(O)CCNC(=O)/C(=C/C=C/c1ccccc1)NC(=O)c1ccccc1,5.5*,-5.4,0.6,-4.1,6.2,3.2
Cc1cc(-c2cc(NC(=O)Cc3c[nH]c4ccccc34)ccc2N(C)c2cccnc2)ccc1F,-0.2,.,.,.,.,.
Cc1cccc(NC(=O)/C(C#N)=C\c2cc(C)n(-c3ccc(C(=O)O)cc3)c2C)c1,4.7*,-4.1,-6.6,7.4,10.1,4.2
Nc1ccc(NC(=O)c2ccc(C(=O)Nc3ccc(N)cc3)cc2)cc1,0.9,-2.0,5.1,-14.8,2.4,.
Cc1nc2ccccc2cc1OCc1ccccc1,0.2,-0.6,1.0,31.7,-19.4,.
Cc1ccc(C(=O)N/N=C\c2cccn2C)cn1,7.8*,-11.3,.,-16.3,-25.5,4.7*
CN(C)c1ccc(/C=N/NC(=O)c2cccc(N3CCCC3=O)c2)cc1,7.2*,-5.1,0.1,6.2,-10.8,7.0*
SMILES,MsrA inhibitor,MsrA act,MT1-MMP act inh,SKN-1 inh,p-CIP stab down,MsrA inh confirm
C#CCN1CC(COc2ccccc2)Oc2cccc(Oc3ccc(OC)cc3)c2S1(=O)=O (stereo not drawn),-0.8,.,.,.,.,.
O=S1(=O)CCC(N=Cc2ccc(-c3ccc(Cl)cc3)o2)C1 (stereo not drawn),4.8*,-2.0,-0.4,9.7,-4.1,3.6
CC(=O)O[C@H]1C=C[C@@H](C#Cc2ccc(C(C)(C)C)cc2)O[C@@H]1COC(=O)Nc1ccccc1,-0.2,.,.,.,.,.
CN(C)/C=C1\N=C(c2ccccc2)OC1=O,8.9*,-11.0,3.8,9.4,-3.0,6.0*
CC1(C(=O)NCc2ccccc2)CN(S(C)(=O)=O)CC(=O)N1Cc1ccco1 (stereo not drawn),-1.3,.,.,.,.,.
Cc1cc(/C=C(/C#N)c2cccc(F)c2)c(C)n1-c1cccnc1,25.9*,-4.1,-3.9,16.5,-7.8,27.2*
COC(=O)c1ccc(OCC(=O)c2ccc(O)cc2O)cc1,5.0*,-4.4,4.0,7.4,7.4,3.1
Cc1c(O)ccc(C(=O)COc2ccccc2F)c1O,4.8*,-12.3,3.4,-78.0,-4.6,2.7
CC[n+]1c(/C=C(\C)OC)sc2ccccc21,5.8*,-11.9,3.3,10.3,-7.9,5.0*
